Thrombin inh = human alpha-thrombin inhibitors, primary screen, counter-screen for coagulation protease inhibitor project, biochemical, 1536-well, fluorogenic AMC substrate; Prothrombin (Homo sapiens), P00734; Boc-VPR-AMC fluorogenic substrate cleavage; inhibition, % at 5 µM; actives 0.26% (n = 220,000); AID 1046, 2008;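 active = inhibition at or above 40%; inactive = inhibition below 40%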;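 also: 0% = enzyme with no compound and 100% = wells without enzyme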
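Test system: human alpha-thrombin protein / Dosing: one concentration per compound, 5 µM, with 0.2% DMSO / Medium: pH 7.5 Tris-saline with Tween 20 / Benchmarks: no-compound enzyme wells and no-enzyme blanks / Read-out basis: percent inhibition of thrombin substrate cleavage / Timing: reaction at room temperature / Measured by: fluorescence, ex 355 nm, em 460 nm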
FXIIa inh 1536 = human FXIIa protease inhibitors, primary screen, biochemical, 1536-well | Coagulation factor XII (Homo sapiens), P00748 | purified FXIIa, Boc-QGR-AMC fluorogenic substrate, 2 h | inhibition, % at 5 µM | actives 0.3% (n = 220,000); in the data active = inhibition above about 40%;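 also: 0% = enzyme with no compound and 100% = blank without enzyme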
m-calpain inh = inhibitors of pig calpain II, primary screen, biochemical, fluorogenic peptide substrate, 1536-well. inhibition, % at 16 µM. purified calpain II, 30 min. actives 0.37% (n = 220,000);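 active = inhibition above about 50%, limit read from the data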
KLK5 inh = human KLK5 protease inhibitors, primary screen, biochemical, 1536-well | Kallikrein-5 (Homo sapiens), Q9Y337 | recombinant hK5, fluorogenic AMC substrate cleavage | inhibition, % at 5 µM | actives 0.59% (n = 210,000) | AID 873, 2007;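 active = inhibition of 40% or more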;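 also: 0% = enzyme controls without compound and 100% = no-enzyme blanks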
FXIa inh = human FXIa protease inhibitors, primary screen, biochemical, 1536-well; Coagulation factor XI (Homo sapiens), P03951; purified FXIa, Boc-Glu-Ala-Arg-AMC fluorogenic substrate; inhibition, % at 5 µM; actives 0.14% (n = 220,000); AID 798, 2007;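 active = inhibition of at least 40%; inactive = inhibition below 40%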;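 also: fluorescence of freed AMC excited at 355 nm; 0% = enzyme without compound and 100% = no enzyme blank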
Target sequence (P03951 19-387 limits assumed): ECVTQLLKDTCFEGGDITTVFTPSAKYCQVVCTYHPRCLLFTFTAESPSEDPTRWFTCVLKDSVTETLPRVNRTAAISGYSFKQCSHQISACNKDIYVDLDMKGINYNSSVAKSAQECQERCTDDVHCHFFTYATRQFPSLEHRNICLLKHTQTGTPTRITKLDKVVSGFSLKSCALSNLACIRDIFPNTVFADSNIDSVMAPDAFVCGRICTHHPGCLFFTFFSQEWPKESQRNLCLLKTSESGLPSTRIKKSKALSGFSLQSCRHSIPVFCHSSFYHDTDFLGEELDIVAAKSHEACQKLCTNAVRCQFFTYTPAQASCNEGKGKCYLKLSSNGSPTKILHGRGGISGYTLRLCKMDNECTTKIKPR
Target sequence (P03951 388-625 limits assumed): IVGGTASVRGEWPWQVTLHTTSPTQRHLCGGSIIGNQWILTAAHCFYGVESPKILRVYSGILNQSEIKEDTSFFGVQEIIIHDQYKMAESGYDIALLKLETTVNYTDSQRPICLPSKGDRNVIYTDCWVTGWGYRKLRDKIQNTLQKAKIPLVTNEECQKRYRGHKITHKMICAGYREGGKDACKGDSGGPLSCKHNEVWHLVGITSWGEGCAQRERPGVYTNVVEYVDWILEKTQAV
The depositor's hits bear a star; i = inactive; · = not tested or not shown. Only some compounds are listed: those with a hit (about 1.4% of all), similar ones and a draw of the others.

SMILES | Thrombin inh | FXIIa inh 1536 | m-calpain inh | KLK5 inh | FXIa inh
O=C(CC(Nc1ccc(F)cc1)C(=O)OCC(=O)c1cccs1)c1ccccc1 (configuration not stated) | 50* | 6 | 6 | -2 | -6
CCOC(=O)N1CCN(C(=O)c2oc3ccc(S(=O)(=O)N4CCOCC4)cc3c2C)CC1 | 40* | 3 | 10 | -9 | -8
CCc1ccc2c(c1)C(c1ccc(N3CCOCC3)cc1)=NNC(c1ccncc1)=N2 | 1 | 9 | -69 | 4 | 0
O=C(CSc1nccc(=O)[nH]1)c1cc2ccccc2o1 | -5 | 2 | 27 | 46* | -7
O=C(Nc1cc(=O)c2ccccc2o1)N1CCOCC1 | -5 | -7 | -121 | -11 | 9
COc1cc(/C=C2\SC(=O)N(c3cccc(Cl)c3)C2=O)cc([N+](=O)[O-])c1O | 0 | 12 | 66* | 9 | 6
COCCNC(=O)CC(NS(=O)(=O)c1ccc(C)cc1)c1ccco1 (configuration not stated) | 10 | 52* | 14 | 46* | 0
Cc1oc2c(c1C(=O)c1ccc(Cl)cc1)C(=O)C(=O)c1ccccc1-2 | 2 | 13 | 62* | -7 | 6
COc1ccc2nc3ccccc3nc2c1N | 15 | 44* | 32 | 19 | 29
Cc1ncc(CN=Cc2ccc(Cl)cc2)c(N)n1 | -5 | 7 | -14 | -1 | -2
Cc1nc(=O)c(-c2ccccc2)c(C)n1CC1CCCO1 (configuration not stated) | 15 | 5 | 8 | 74* | 0
Cc1cc(N2CCN(C)CC2)nc2ccc(NC(=S)NCc3cccs3)cc12 | -2 | 9 | 41 | -1 | -2
CC1Cc2ccccc2N1C(=O)C1CCN(S(=O)(=O)Cc2ccccc2)CC1 (configuration not stated) | -3 | 14 | 2 | -3 | -14
CCN(CC)S(=O)(=O)c1ccc2c(c1)c(=O)c(C(=O)NCc1ccc3c(c1)OCO3)cn2C | 64* | 14 | -55 | -3 | 7
Cc1c(C(=O)NCCc2ccccc2)oc2ccc(S(=O)(=O)N3CCC4(CC3)OCCO4)cc12 | -1 | 8 | 19 | -6 | 8
CCc1cc2c(=O)c(-c3nc(C)cs3)c(CCCC(=O)O)oc2cc1O | 2 | 10 | -12 | 4 | 1
O=C(N/N=C1\CCCc2ccccc21)c1cccc([N+](=O)[O-])c1 | 1 | 12 | 1 | -18 | 0
Cn1c(NCc2ccco2)nc2c1c(=O)n(Cc1ccc(Br)cc1)c(=O)n2C | 1 | -7 | 71* | 0 | -1
CCOc1ccc(N2C(=O)c3cccnc3C2Nc2ccc(Cl)cc2)cc1 (configuration not stated) | -6 | 8 | -11 | 0 | -6
CCC1CCC(c2nnc(-c3ccc(Br)cc3)o2)CC1 (configuration not stated) | -6 | 4 | 4 | -22 | -4
CCCNC(=S)NCc1ccc(Cl)cc1 | -2 | 11 | -2 | -13 | 4
Cc1nc(SCC(=O)Nc2ccccc2)c2oc3ccccc3c2n1 | 1 | 13 | 46 | -7 | 6
CCCC(=O)n1nc(-c2ccc(C)cc2)nc1NCc1ccco1 | 58* | 3 | -12 | · | -2
O=C1c2cccnc2Oc2ccc(Cl)cc2N1Cc1ccc(F)cc1 | 36 | 14 | 19 | 44* | 22
Cc1cccc(-n2c(O)c(C=Nc3ccc(O)cc3)c3ccccc3c2=O)n1 | 1 | 7 | -2 | -5 | 0
SMILES | Thrombin inh | FXIIa inh 1536 | m-calpain inh | KLK5 inh | FXIa inh
CC(C)CC(NS(=O)(=O)c1ccc2c(c1)oc(=O)n2C)C(=O)NCc1cccnc1 (configuration not stated) | -3 | 6 | 1 | -6 | 6
COc1cc(NC(=O)c2cc3nc(C4CC4)cc(C(F)(F)F)n3n2)c(OC)cc1Cl | 0 | 46* | -119 | 4 | 12
COc1ccccc1CNC(=O)CSc1nc(C)cs1 | -9 | 5 | 8 | -1 | -3
Cc1nc(N2CCN(c3ccccc3)CC2)nc2c1C(=O)CC(C)C2 (configuration not stated) | -7 | -9 | 72* | 0 | -6
O=C(CSc1ccc2ccccc2c1)NC1CCCc2ccccc21 (configuration not stated) | -6 | 1 | 11 | -6 | -1
CN(C)c1ccc(/C=C/c2ccc3ccccc3[n+]2C)cc1 | -6 | 8 | 57* | 0 | -2
C/C(N)=C(/C#N)C(=O)COC(=O)CNS(=O)(=O)c1c(F)cccc1F | -7 | 4 | -19 | 2 | -2
COc1ccc(CN(C(=O)c2ccc3c(c2)OCCO3)C(C(=O)NC2CCCCC2)c2ccc3ncccc3c2)cc1 (configuration not stated) | 4 | 0 | -90 | 150* | -6
CC(=O)c1cc2c(cc1NC(=O)c1cccc(S(=O)(=O)N3CCN(C)CC3)c1)OCO2 | -3 | · | -81 | -2 | -3
CCOC(=O)N1CCN(C(=O)CSCC(=O)Nc2nc(-c3ccc(Cl)s3)cs2)CC1 | 50* | 15 | -8 | -5 | 8
COCC(C)n1c(C)cc(C(=O)COC(=O)CNC(=O)c2ccccc2)c1C (configuration not stated) | -8 | 5 | -17 | -27 | 0
COc1ccccc1N=Cc1nc(-c2ccccc2)oc1OC(C)=O | 26 | 31 | 17 | -5 | 43*
CCOC(=O)c1c(N)sn(-c2ccccc2)c1=S | -5 | 5 | -5 | 1 | -5
COc1ccc(OC)c(S(=O)(=O)N2CCC(C(=O)N(C)Cc3ccccc3)CC2)c1 | -6 | 8 | 25 | -2 | -2
O=c1nc(N2CCOCC2)nc(N/N=C/c2ccc3c(c2)OCO3)[nH]1 | -1 | 0 | -16 | 6 | -3
COc1ccc(C2C(C(C)=O)=C(O)C(=O)N2c2nccs2)cc1OC (configuration not stated) | 23 | 50* | 20 | 57* | 11
Cc1ccc2nc(NC(=O)C3CCCN(S(=O)(=O)c4cccc5nsnc45)C3)sc2c1 (configuration not stated) | 15 | 45* | -267 | 31 | 17
CCc1ccc(C(=O)COC(=O)CCc2nc3ccccc3c(=O)[nH]2)cc1 | -11 | 7 | 19 | -13 | 2
O=C(Cc1ccc([N+](=O)[O-])cc1)Nc1ccc(Cl)cc1 | -17 | 4 | -72 | 2 | -3
O=S(=O)(c1c(F)cccc1F)N1CCN(C(=S)NCc2ccc3c(c2)OCO3)CC1 | -7 | 5 | 24 | 2 | -1
O=C(O)Cn1c(SCc2ccccc2)nc2ccccc21 | 2 | 12 | 16 | -5 | 4
Cc1ccc(-c2[nH]ncc2/C=N/n2c(COc3ccccc3C)nc3ccccc3c2=O)cc1 | -1 | 11 | 61* | -2 | 2
CCN1CC(CN(C)Cc2nc(Cc3ccccc3)no2)CC1=O (configuration not stated) | -6 | 8 | -6 | · | -1
C=CCn1c(SCc2c(C)noc2C)nc2cc(C(=O)O)ccc2c1=O | 46* | 21 | -6 | 21 | 11
O=C1CCC(=O)N1c1nc2n(n1)C(c1ccccc1)C=C(c1ccc(Br)cc1)N2 (configuration not stated) | 11 | 15 | -336 | -16 | -6
CC1(C)CC(=O)c2cc(OCC(=O)O)ccc2O1 | 10 | 12 | i | 17 | -2
COc1cc(C(=O)OCC(C)=O)ccc1OCc1c(C)noc1C | · | 38 | 37 | 42* | 42*
